Measurements reported in ChEMBL document CHEMBL2062455, “Daphmacromines A-J, alkaloids from Daphniphyllum macropodum” (J Nat Prod, 2012).

Assays:
SW480 = experiment: Cytotoxicity against human SW480 cells after 48 hrs by MTT assay; format: functional, cell-based; conditions: SW480, 48 h
In short: (§1)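 Cells kept in DMEM or RPMI-1640 with 10% FBS at 37 °C, 5% CO2. Initial density 5 × 10^3 to 1 × 10^4 cells/mL. Adherent cells attached 12 h before dosing; suspension cells seeded just before dosing. Compounds at 40 μM, triplicate, 48 h, cisplatin and paclitaxel as positive controls. MTT then 4 h at 37 °C, SDS lysis, OD 595 nm. IC50 by Reed–Muench method.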

A549 = experiment: Cytotoxicity against human A549 cells after 48 hrs by MTT assay; format: functional, cell-based; conditions: A549, 48 h; in short: as §1
MCF7 = experiment: Cytotoxicity against human MCF7 cells after 48 hrs by MTT assay; format: functional, cell-based; conditions: MCF7, 48 h; in short: as §1
HL-60 = experiment: Cytotoxicity against human HL60 cells after 48 hrs by MTT assay; format: functional, cell-based; conditions: HL-60, 48 h; in short: as §1
[1] = Toxicity in brine shrimp assessed as mortality at […] after 24 hrs by microscopic analysis; format: organism-based; conditions: artemia salina, in vivo; read-out: Activity
In short: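 Artemia salina eggs hatched in artificial seawater for 48 h at 28 °C to give nauplii. Compounds dissolved in DMSO, then diluted in artificial seawater to 100, 50 and 10 mg/L and tested in triplicate, with DMSO control wells. 15−25 nauplii per well, covered plate, 28 °C, 24 h. Nonmotile nauplii were scored as dead under the microscope.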

SMMC-7721 = experiment: Cytotoxicity against human SMMC7721 cells after 48 hrs by MTT assay; format: functional, cell-based; conditions: SMMC-7721, 48 h; in short: as §1

Structure (SMILES) | IC50 (SW480) | IC50 (A549) | IC50 (MCF7) | IC50 (HL-60) | mortality at 24 h [1] | IC50 (SMMC-7721)
COC(=O)[C@@H]1C[C@@]23C4=C(CC[C@@H]5CN6C[C@@H](C)[C@@H](C[C@@H](OC(C)=O)[C@@]52COC(C)=O)[C@]63O)CC[C@@H]41 [YUZURIMINE] | > 40 µM | > 40 µM | > 40 µM | > 40 µM | 70.8% | > 40 µM
COC(=O)[C@@H]1C[C@@]23C4=C(CC[C@@H]5CN6C[C@@H](C)[C@@H](C[C@@H](OC(C)=O)[C@@]52COC(C)=O)C63)CC[C@@H]41 [DEOXYYUZURIMINE] | > 40 µM | > 40 µM | > 40 µM | > 40 µM | 81.8% | > 40 µM
COC(=O)[C@@H]1C[C@@]23C(=O)N4C[C@@H](CCC5=C2[C@@H]1CC5)[C@]3(CO)/C=C\C(=O)[C@H](C)C4 | > 40 µM | > 40 µM | > 40 µM | > 40 µM | 38.3% | > 40 µM
COC(=O)[C@@H]1C[C@@]23CN(C)C[C@@H](CCC4=C2[C@@H]1CC4=O)C31CC=C(C(C)C)OC1 (stereo partly specified) [DAPHMACROMINE J] | > 40 µM | > 40 µM | > 40 µM | > 40 µM | 55.2% | > 40 µM
CCC1=CCC2(CO1)[C@@H]1CCC3=C4[C@H](CC3=O)[C@H](C(=O)OC)C[C@@]42CN(C)C1 (stereo partly specified) [DAPHMACROMINE I] | > 40 µM | > 40 µM | > 40 µM | > 40 µM | 64.6% | > 40 µM
CCO[C@@]1(CC)CCC2(CO1)[C@@H]1CCC3=C4[C@H](CC3=O)[C@H](C(=O)OC)C[C@@]42CN(C)C1 (stereo partly specified) [DAPHMACROMINE C] | > 40 µM | > 40 µM | > 40 µM | > 40 µM | 50.9% | > 40 µM
COC(=O)[C@@H]1C[C@@]23CN(C)C[C@@H](CCC4=C2[C@H]1CC4=O)C31CC[C@@](O)(C(C)C)OC1 (stereo partly specified) [DAPHMACROMINE H] | > 40 µM | > 40 µM | > 40 µM | > 40 µM |  | > 40 µM
COC(=O)[C@@H]1C[C@@]23C4=C(CC[C@@H]5CN6C[C@@H](C)[C@@H](C[C@@H](O)[C@@]52CO)[C@]63O)CC[C@@H]41 [DAPHNEZOMINE K] | > 40 µM | > 40 µM | > 40 µM | > 40 µM | 0% | > 40 µM
CC[C@]1(OC)CCC2(CO1)[C@@H]1CCC3=C4[C@H](CC3=O)[C@H](C(=O)OC)C[C@@]42CN(C)C1 (stereo partly specified) [DAPHMACROMINE E] | > 40 µM | > 40 µM | > 40 µM | > 40 µM | 70.9% | > 40 µM
CCOC(=O)[C@@H]1C[C@@]23CN(C)C[C@@H](CCC4=C2[C@@H]1CC4=O)C31CC[C@](CC)(OC)OC1 (stereo partly specified) [DAPHMACROMINE A] | > 40 µM | > 40 µM | > 40 µM | > 40 µM | 41% | > 40 µM
CCO[C@@]1(CC)CCC2(CO1)[C@@H]1CCC3=C4[C@@H](CC3=O)[C@H](C(=O)OC)C[C@@]42CN(C)C1 (stereo partly specified) [DAPHMACROMINE D] | > 40 µM | > 40 µM | > 40 µM | > 40 µM | 53.8% | > 40 µM
COC(=O)[C@@H]1C[C@@]23C4=C(CC[C@@H]5CN6C[C@@H](C)[C@@H](C=C[C@@]52C=O)[C@]63O)CC[C@@H]41 [DAPHHIMALENINE B] | > 40 µM | > 40 µM | > 40 µM | > 40 µM | 64.9% | > 40 µM
COC(=O)[C@@H]1C[C@]23C4=NC[C@@H](C)[C@]45C[C@@H](OC(C)=O)[C@@]2(COC(C)=O)[C@H](CCC2=C3[C@@H]1CC2)[C@H]5O [DAPHTENIDINE C] | > 40 µM | > 40 µM | > 40 µM | > 40 µM | 31.8% | > 40 µM
COC(=O)[C@@H]1C[C@@]23C4=C(CC[C@@H]5CN6C[C@H](C)[C@@](O)(C=C[C@@]52C=O)[C@]63O)CC[C@@H]41 [YUZURIMINE C] | > 40 µM | > 40 µM | > 40 µM | > 40 µM | 80.6% | > 40 µM
CC[C@]1(OC)CCC2(CO1)[C@@H]1CCC3=C4[C@@H](CC3=O)[C@H](C(=O)OC)C[C@@]42CN(C)C1 (stereo partly specified) [DAPHMACROMINE G] | > 40 µM | > 40 µM | > 40 µM | > 40 µM | 67.7% | > 40 µM
CCOC(=O)[C@@H]1C[C@@]23CN(C)C[C@@H](CCC4=C2[C@H]1CC4=O)C31CC[C@](CC)(OC)OC1 (stereo partly specified) [DAPHMACROMINE B] | > 40 µM | > 40 µM | > 40 µM | > 40 µM | 49.9% | > 40 µM
CC[C@@]1(OC)CCC2(CO1)[C@@H]1CCC3=C4[C@H](CC3=O)[C@H](C(=O)OC)C[C@@]42CN(C)C1 (stereo partly specified) [DAPHMACROMINE F] | > 40 µM | > 40 µM | > 40 µM | > 40 µM | 45% | > 40 µM
